Measurements published in ChEMBL document CHEMBL3593168, “Structure-Based Design of Macrocyclic Coagulation Factor VIIa Inhibitors” (J Med Chem, 2015).

What was measured:
[1] = target: Coagulation factor VII/tissue factor (Homo sapiens, UniProt P08709); assay: Inhibition of human recombinant TF/F7a complex using S2288 as substrate preincubated for 15 mins followed by protein addition measured for 60 mins; format: protein-complex assay
Method in brief: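 Ki measured against recombinant human TF/FVIIa enzyme at room temperature (25 °C) and averaged from two experiments.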

[2] = tested on: Plasma; assay: Anticoagulant activity in F7-deficient human plasma assessed as concentration required to double prothrombin time; format: functional
[3] = target: Coagulation factor IX (Homo sapiens, UniProt P00740); assay: Inhibition of human F9a measured for 30 mins
Coagulation factor IX, sequence (P00740 47-191 limits assumed): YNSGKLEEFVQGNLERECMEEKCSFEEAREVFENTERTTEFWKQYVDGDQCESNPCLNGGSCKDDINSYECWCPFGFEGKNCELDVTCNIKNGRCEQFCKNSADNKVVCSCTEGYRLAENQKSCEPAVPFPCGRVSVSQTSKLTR
Coagulation factor IX, sequence (P00740 227-461 limits assumed): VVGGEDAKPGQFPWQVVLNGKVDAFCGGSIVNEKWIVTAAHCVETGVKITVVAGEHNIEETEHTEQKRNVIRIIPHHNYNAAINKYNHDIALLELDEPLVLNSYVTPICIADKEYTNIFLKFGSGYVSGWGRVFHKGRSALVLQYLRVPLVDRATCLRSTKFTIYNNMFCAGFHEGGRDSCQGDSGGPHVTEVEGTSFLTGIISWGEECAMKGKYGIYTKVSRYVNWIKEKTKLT
Method in brief: (§1)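 Ki measured against purified human enzymes (APC, FXa, FIXa, plasma kallikrein, thrombin, trypsin) at room temperature (25 °C) and averaged from two experiments.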

[4] = target: Coagulation factor X (Homo sapiens, UniProt P00742); assay: Inhibition of human F10a using S2222 as substrate measured for 30 mins; method in brief: as §1
Coagulation factor X, sequence (P00742 41-179 limits assumed): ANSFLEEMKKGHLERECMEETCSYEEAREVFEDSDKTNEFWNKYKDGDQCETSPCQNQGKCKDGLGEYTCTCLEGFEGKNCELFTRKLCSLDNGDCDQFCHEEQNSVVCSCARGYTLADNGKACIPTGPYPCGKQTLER
Coagulation factor X, sequence (P00742 235-488 limits assumed): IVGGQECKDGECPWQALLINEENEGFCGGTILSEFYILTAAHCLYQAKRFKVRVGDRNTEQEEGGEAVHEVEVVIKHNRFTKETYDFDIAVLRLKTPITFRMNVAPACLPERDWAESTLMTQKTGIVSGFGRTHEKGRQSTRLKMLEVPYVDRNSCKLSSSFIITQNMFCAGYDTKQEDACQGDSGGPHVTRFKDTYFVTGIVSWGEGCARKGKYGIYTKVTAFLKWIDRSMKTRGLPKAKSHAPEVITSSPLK

[5] = target: Prothrombin (Homo sapiens, UniProt P00734); assay: Inhibition of human thrombin using S2238 as substrate measured for 30 mins; method in brief: as §1
[6] = target: Vitamin K-dependent protein C (Homo sapiens, UniProt P04070); assay: Inhibition of human APC measured for 30 mins; method in brief: as §1
Vitamin K-dependent protein C, sequence (P04070 43-197 limits assumed): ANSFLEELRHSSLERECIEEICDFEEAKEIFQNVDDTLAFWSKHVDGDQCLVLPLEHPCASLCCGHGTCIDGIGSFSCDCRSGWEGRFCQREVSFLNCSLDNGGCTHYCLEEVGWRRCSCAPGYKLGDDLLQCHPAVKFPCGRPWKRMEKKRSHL
Vitamin K-dependent protein C, sequence (P04070 212-461 limits assumed): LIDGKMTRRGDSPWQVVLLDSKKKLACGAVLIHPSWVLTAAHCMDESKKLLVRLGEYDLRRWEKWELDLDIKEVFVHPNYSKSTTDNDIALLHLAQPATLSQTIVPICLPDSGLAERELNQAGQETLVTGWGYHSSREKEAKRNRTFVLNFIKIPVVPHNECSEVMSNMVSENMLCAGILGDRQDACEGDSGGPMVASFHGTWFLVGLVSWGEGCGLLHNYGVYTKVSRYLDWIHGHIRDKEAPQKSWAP

[7] = target: Trypsin (Homo sapiens, UniProt P07477+P07478+P35030); assay: Inhibition of human trypsin measured for 30 mins; format: protein assay; method in brief: as §1
[8] = target: Plasma kallikrein (Homo sapiens, UniProt P03952); assay: Inhibition of human plasma kallikrein using S2302 as substrate measured for 30 mins; method in brief: as §1
Plasma kallikrein, sequence (P03952 20-390 limits assumed): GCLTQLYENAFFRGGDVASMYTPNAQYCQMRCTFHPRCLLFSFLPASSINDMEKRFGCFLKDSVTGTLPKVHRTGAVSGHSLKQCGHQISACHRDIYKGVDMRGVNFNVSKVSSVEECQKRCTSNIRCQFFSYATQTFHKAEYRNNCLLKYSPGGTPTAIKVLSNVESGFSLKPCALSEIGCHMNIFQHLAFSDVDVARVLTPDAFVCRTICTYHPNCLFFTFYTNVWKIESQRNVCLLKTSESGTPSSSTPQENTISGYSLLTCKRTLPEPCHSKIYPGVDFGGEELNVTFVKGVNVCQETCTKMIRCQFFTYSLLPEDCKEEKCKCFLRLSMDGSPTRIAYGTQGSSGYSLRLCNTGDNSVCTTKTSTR
Plasma kallikrein, sequence (P03952 391-638 limits assumed): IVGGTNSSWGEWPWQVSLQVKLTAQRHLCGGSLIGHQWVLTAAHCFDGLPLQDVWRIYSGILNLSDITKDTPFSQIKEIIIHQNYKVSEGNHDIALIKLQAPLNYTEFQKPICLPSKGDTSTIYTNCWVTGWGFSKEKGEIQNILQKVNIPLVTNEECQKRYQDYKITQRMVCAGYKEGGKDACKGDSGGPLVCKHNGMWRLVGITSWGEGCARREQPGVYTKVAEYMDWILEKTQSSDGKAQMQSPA

[9] = target: Kallikrein-1 (Homo sapiens, UniProt P06870); assay: Inhibition of human tissue kallikrein 1 measured for 30 mins
Kallikrein-1, sequence (P06870 whole entry): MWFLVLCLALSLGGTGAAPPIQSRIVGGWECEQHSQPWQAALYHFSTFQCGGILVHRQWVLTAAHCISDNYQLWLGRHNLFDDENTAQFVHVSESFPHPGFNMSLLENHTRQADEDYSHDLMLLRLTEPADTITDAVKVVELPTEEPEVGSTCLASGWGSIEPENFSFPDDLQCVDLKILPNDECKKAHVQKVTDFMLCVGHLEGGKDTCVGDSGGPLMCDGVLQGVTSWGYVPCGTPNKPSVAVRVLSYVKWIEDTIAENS
Method in brief: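 Purified human tissue kallikrein-1 assayed at 37 °C. Ki averaged from two experiments.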

Coagulation factor VII/tissue factor, sequence (P08709 61-212 limits assumed): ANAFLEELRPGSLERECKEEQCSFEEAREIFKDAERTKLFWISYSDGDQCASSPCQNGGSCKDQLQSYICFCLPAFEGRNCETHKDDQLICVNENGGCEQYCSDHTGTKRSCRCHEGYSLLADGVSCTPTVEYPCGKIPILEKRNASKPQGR
Coagulation factor VII/tissue factor, sequence (P08709 213-466 limits assumed): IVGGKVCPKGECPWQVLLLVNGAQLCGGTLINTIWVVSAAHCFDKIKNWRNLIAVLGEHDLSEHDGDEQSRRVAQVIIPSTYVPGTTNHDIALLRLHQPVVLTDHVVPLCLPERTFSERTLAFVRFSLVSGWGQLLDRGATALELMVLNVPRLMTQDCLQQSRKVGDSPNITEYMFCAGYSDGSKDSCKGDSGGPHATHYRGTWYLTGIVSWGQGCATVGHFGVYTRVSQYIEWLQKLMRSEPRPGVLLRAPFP
Coagulation factor VII/tissue factor, sequence (P13726 33-295 partner limits assumed): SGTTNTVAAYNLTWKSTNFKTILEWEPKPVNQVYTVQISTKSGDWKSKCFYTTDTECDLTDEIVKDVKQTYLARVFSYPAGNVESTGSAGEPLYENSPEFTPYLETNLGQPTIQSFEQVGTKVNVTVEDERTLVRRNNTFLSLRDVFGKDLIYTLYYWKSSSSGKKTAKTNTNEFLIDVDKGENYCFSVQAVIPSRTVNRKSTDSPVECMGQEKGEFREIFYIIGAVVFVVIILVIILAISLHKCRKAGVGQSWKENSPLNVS

| SMILES | Ki [1] [µM] | 2PT [2] [µM] | Ki [3] [µM] | Ki [4] [µM] | Ki [5] [µM] | Ki [6] [µM] | Ki [7] [µM] | Ki [8] [µM] | Ki [9] [µM] |
| --- | --- | --- | --- | --- | --- | --- | --- | --- | --- |
| Nc1nccc2cc(NC3C(=O)NCc4cccc(c4)NC(=O)CCc4ccc3cc4)ccc12 (stereo not drawn) | 4.6 |  |  |  |  |  |  |  |  |
| CC(=O)Nc1ccc(S(=O)(=O)C(C)C)c([C@H]2CCCN2C(=O)[C@H](Nc2ccc3c(N)nccc3c2)c2ccccc2)c1 | 0.008 | 12 |  |  |  |  |  |  |  |
| CCS(=O)(=O)c1ccc2cc1CNC(=O)[C@H](Nc1ccc3c(N)nccc3c1)c1ccc(c(C)c1)CCCC(=O)N2 | 0.0016 | 1.2 | 16 | 1 | 6.7 | 0.83 | 2.7 | 1.7 | 0.1 |
| CC(=O)Nc1cccc(CNC(=O)C(Nc2ccc3c(N)nccc3c2)c2ccccc2)c1 (stereo not drawn) | 10 |  |  |  |  |  |  |  |  |
| Nc1nccc2cc(NC3C(=O)NCc4cccc(c4)NC(=O)CCCc4ccc3cc4)ccc12 (stereo not drawn) | 0.92 |  |  |  |  |  |  |  |  |
| Nc1nccc2cc(NC3C(=O)NCc4cccc(c4)NC(=O)CCCOc4ccc3cc4)ccc12 (stereo not drawn) | 4.6 |  |  |  |  |  |  |  |  |
| CCS(=O)(=O)c1ccc2cc1CNC(=O)[C@H](Nc1ccc3c(N)nccc3c1)c1ccc(cc1)CCCC(=O)N2 | 0.008 | 1.6 | > 35 | 3.2 | 5.8 | 1.3 | 3.6 | 4.6 | 0.1 |
| CC(C)(C)S(=O)(=O)c1ccc2cc1CNC(=O)C(Nc1ccc3c(N)nccc3c1)c1ccc(cc1)CCCC(=O)N2 (racemic) | 0.03 | 8.6 | > 35 | 4.8 | > 13 | 14 | > 6 | > 6 | 0.022 |
| Nc1nccc2cc(NC3C(=O)NCc4cccc(c4)NC(=O)CCCCc4ccc3cc4)ccc12 (stereo not drawn) | 6.1 |  |  |  |  |  |  |  |  |
| Nc1nccc2cc(NC(C(=O)NCc3ccccc3)c3ccccc3)ccc12 (stereo not drawn) | 54 |  |  |  |  |  |  |  |  |
| CCS(=O)(=O)c1ccc2cc1CNC(=O)[C@H](Nc1ccc(C(=N)N)cc1)c1ccc(cc1)CCCC(=O)N2 | 0.0007 | 0.42 | 34 | 5.5 | 0.18 | 0.041 | 0.058 | 0.05 | 1.9 |
| Nc1nccc2cc(N[C@@H]3C(=O)NCc4cccc(c4)NC(=O)CCCc4ccc3cc4)ccc12 | > 18 |  |  |  |  |  |  |  |  |
| CC(C)S(=O)(=O)c1ccc2cc1CNC(=O)[C@H](Nc1ccc3c(N)nccc3c1)c1ccc(cc1)CCCC(=O)N2 | 0.0052 | 1.4 | > 35 | 3.3 | 4 | 1.8 | 3 | 3.6 | 0.1 |
| Nc1nccc2cc(N[C@H]3C(=O)NCc4cccc(c4)NC(=O)CCCc4ccc3cc4)ccc12 | 0.4 | 26 | > 35 | > 9 | > 13 | 2.8 | > 6 | > 6 | 0.018 |
